Assay results from different studies.
Observed: metabolic stability

N#Cc1ccc(C[C@H](NC(=O)c2cc3cc(F)ccc3[nH]2)C(=O)N2CCc3ccccc32)cc1
microsomal CLint (rat; liver microsomes; 10 µM; pH 7.4): 9.1 µL/min/mg

Cc1cc(S(=O)(=O)N[C@H]2C[C@H](CN3CCN(c4ccc(C5CCC(=O)NC5=O)c(Cl)c4)CC3)C2)ccc1Nc1ncc(C(F)(F)F)c(N2CCC[C@](C)(O)C2)n1 (some centres unmarked)
scaled CLint (rat; liver microsomes; 1 µM): 36 mL/min/kg

Cc1ccc(Nc2cnnc3ccc(-c4ccc(N5CCN(C)CC5)cc4)cc23)cn1
hepatocyte CLint (rat; hepatocytes): 15 µL/min/10⁶ cells

Cc1ccc(N(C)c2ccc(NC(=O)CN(C)c3ccccc3N3CCCC3=O)cn2)cc1
hepatocyte CLint (rat; hepatocytes): > 92 µL/min/10⁶ cells

Cc1cc(S(=O)(=O)N[C@H]2CC[C@H](CN3CCN(c4ccc(NC5CCC(=O)NC5=O)cc4F)CC3)CC2)ccc1Nc1ncc(C(F)(F)F)c(N2CCC[C@](C)(O)C2)n1 (some centres unmarked)
scaled CLint (rat; liver microsomes; 1 µM): < 21 mL/min/kg

O=C(NCc1nc(-c2ccc(C(F)(F)F)cc2)cs1)[C@H]1CCCN(C(=O)COCCN2CCCC2)C1
microsomal CLint (male Sprague-Dawley rat; liver microsomes; 0.5 µM): 34 µL/min/mg

N#Cc1ccc(C[C@H](NC(=O)c2cc3ccc(F)cc3[nH]2)C(=O)N2CCc3ccccc32)cc1
microsomal CLint (rat; liver microsomes; 10 µM; pH 7.4): 6.6 µL/min/mg

CCONC(=O)N1CCC[C@H](C(=O)NCc2nc(-c3ccc(C#N)cc3)cs2)C1
scaled CLint (male Sprague-Dawley rat; hepatocytes; 0.5 µM): 41 mL/min/kg

CCN(c1ccc(C)cc1)c1ccc(NC(=O)CN(C)c2ccccc2N2CCCC2=O)cn1
hepatocyte CLint (rat; hepatocytes): > 92 µL/min/10⁶ cells

N#Cc1ccc(C[C@H](Nc2nnc(-c3ccc(Br)cc3)s2)C(=O)N2CCc3ccccc32)cc1
microsomal CLint (rat; liver microsomes; 10 µM; pH 7.4): 46.2 µL/min/mg

CNS(=O)(=O)c1ccc(Nc2ncc3cc(Cl)c(=O)n(C4CCCC4)c3n2)c(C)c1
scaled CLint (rat; liver microsomes; 1 µM): 70 mL/min/kg

Cc1ccc(N(C)c2ccc(NC(=O)CN(C)c3ccccc3N3CCCC3=O)cc2)cc1
hepatocyte CLint (rat; hepatocytes): > 92 µL/min/10⁶ cells

CCONC(=O)N1CCC[C@H](C(=O)NCc2nc(-c3ccccc3)cs2)C1
microsomal CLint (male Sprague-Dawley rat; liver microsomes; 0.5 µM): 31 µL/min/mg

N#Cc1ccc(C[C@H](Nc2ncc(-c3ccc(F)cc3)o2)C(=O)N2CCc3ccccc32)cc1
microsomal CLint (rat; liver microsomes; 10 µM; pH 7.4): 16.1 µL/min/mg

CNS(=O)(=O)c1ccc(Nc2ncc(C(F)(F)F)c(N3CCC[C@](C)(O)C3)n2)c(C)c1
scaled CLint (rat; liver microsomes; 1 µM): 40 mL/min/kg

CCOCC(=O)N1CCC[C@H](C(=O)NCc2nc(-c3ccc(C)nc3)cs2)C1
microsomal CLint (male Sprague-Dawley rat; liver microsomes; 0.5 µM): 19 µL/min/mg

C[C@H]1CN(CC2CCN(c3ccc(C4CCC(=O)NC4=O)cc3F)CC2)CC[C@H]1NS(=O)(=O)c1ccc(Nc2ncc(C(F)(F)F)c(N3CCC[C@](C)(O)C3)n2)c(F)c1 (some centres unmarked)
scaled CLint (rat; liver microsomes; 1 µM): 45 mL/min/kg

Cc1ccc(N(C)c2ccc(NC(=O)CN(C)c3cccnc3N3CCCC3=O)cc2)cc1
hepatocyte CLint (rat; hepatocytes): > 92 µL/min/10⁶ cells

Cc1ccc(-c2csc(CNC(=O)[C@H]3CCCN(C(=O)COCCF)[C@H]3C)n2)cn1
microsomal CLint (male Sprague-Dawley rat; liver microsomes; 0.5 µM): 31 µL/min/mg

C[C@H]1CN(c2ccc(C3CCC(=O)NC3=O)cc2F)CCN1CC12CCC(NS(=O)(=O)c3ccc(Nc4ncc(C(F)(F)F)c(N5CCC[C@](C)(O)C5)n4)c(F)c3)(CC1)CO2 (some centres unmarked)
scaled CLint (rat; liver microsomes; 1 µM): < 21 mL/min/kg

Cc1ccc(Oc2ccc(NC(=O)CNc3ccccc3-n3cncn3)cc2)cc1
hepatocyte CLint (rat; hepatocytes): 46 µL/min/10⁶ cells

O=C(NCc1nc(-c2ccc(C(F)(F)F)cc2)cs1)[C@H]1CCCN(C(=O)CO[C@H]2CCCNC2)C1
microsomal CLint (male Sprague-Dawley rat; liver microsomes; 0.5 µM): 3.6 µL/min/mg

CNc1ccc(C(N)=O)cn1
hepatocyte CLint (male Wistar rat; hepatocytes; 1 µM; pH 7.4): 2.9 µL/min/10⁶ cells

NCCCOCC(=O)N1CCC[C@H](C(=O)NCc2nc(-c3ccc(C4CC4)cc3)cs2)C1
microsomal CLint (male Sprague-Dawley rat; liver microsomes; 0.5 µM): 15 µL/min/mg

COc1cc(-c2cc(C(C)=O)n3ccccc23)c(OC)cc1Cn1ccnc1
scaled CLint (rat; liver microsomes; 1 µM; pH 7.4): 145 mL/min/kg

CN1CCN(c2ccc(-c3ccc4nncc(Nc5ccc(OC(F)(F)F)cc5)c4c3)cc2)CC1
hepatocyte CLint (rat; hepatocytes): 14 µL/min/10⁶ cells

CN(CC(=O)Nc1ccc(N(C)c2ccc(Cl)c(F)c2)cc1)c1ccccc1N1CCCC1=O
hepatocyte CLint (rat; hepatocytes): 79 µL/min/10⁶ cells

Cc1nnc(-c2ccc3ccn(CC(=O)Nc4ccccc4Cl)c3c2)o1
hepatocyte CLint (rat; hepatocytes): > 92 µL/min/10⁶ cells

CNS(=O)(=O)c1ccc(Nc2ncc(C(F)(F)F)c([C@H]3CC[C@@](C)(O)CC3)n2)c(C)c1
scaled CLint (rat; liver microsomes; 1 µM): < 21 mL/min/kg

CC(C)N(c1ccc(C#N)cc1)c1ccc(NC(=O)CN(C)c2ccccc2N2CCCC2=O)cn1
hepatocyte CLint (rat; hepatocytes): 92 µL/min/10⁶ cells

C[C@]1(O)CCCN(c2nc(Nc3ccc(S(=O)(=O)N[C@@H]4CCN(CC5CCN(c6ccc(C7CCC(=O)NC7=O)cc6F)CC5)C[C@H]4F)cc3F)ncc2C(F)(F)F)C1 (some centres unmarked)
scaled CLint (rat; liver microsomes; 1 µM): < 21 mL/min/kg

CCOCC(=O)N1CCC[C@H](C(=O)NCc2nc(-c3ccc(C#N)nc3)cs2)C1
scaled CLint (male Sprague-Dawley rat; liver microsomes; 0.5 µM): 19 mL/min/kg
